IC50 data for two compounds are collected here from publication PMC12044415 (RSC Advances, 2025).

Experiment in all cases: Cell viability assay
Common to all, as to assay type: cell-based, human

Experiment [1] concerns A2780 (cisplatin-sensitive ovarian cancer cells). The settings on record: read-out: IC50 A2780; 96 h of incubation. The method in brief: (§1)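 Cells cultured per supplier at 37 °C, 5% CO2, and seeded at 1.5 × 10^3 per well. Treated with six concentrations of test compound (0.001, 0.01, 0.1, 1, 10 and 100 μM final), diluted into culture medium from a 10 mM DMSO stock; cisplatin stock in water. Viability read by CellTiter-Glo after 96 h. IC50 from triplicates, error bars as standard deviations.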

Experiment [2] deals with A2780cis (cisplatin-resistant ovarian cancer cells). The settings on record: read-out: IC50 A2780cis; 96 h of incubation. Summed up:
as §1

Experiment [3] deals with MDA-MB-231 (triple-negative breast cancer). The settings on record: read-out: IC50 MDA-MB-231; 96 h of incubation. The method in brief:
as §1

Experiment [4] relates to U87 (glioblastoma). The settings on record: read-out: IC50 U87; 96 h of incubation. The method in brief:
as §1

The subject of experiment [5] is MRC-5 (normal lung fibroblasts). The settings on record: read-out: IC50 MRC-5; 96 h of incubation. Summed up: as §1

For orientation: IC50 means the concentration needed to halve the response being measured. On to `C[N+]12CN3CN(C1)C[PH]([Pd]([I])([c]1ccc([N+](=O)[O-])cc1)[PH]14CN5CN(C[N+](C)(C5)C1)C4)(C3)C2.F[P-](F)(F)(F)(F)F.F[P-](F)(F)(F)(F)F` [7b], for which the IC50 is 3.1 ± 0.3 µM in experiment [1]; 0.18 ± 0.02 µM in experiment [2]; 6.7 ± 0.9 µM in experiment [3]; 90 ± 10 µM in experiment [4]; above 100 µM in experiment [5].

Take `N.N.[Cl][Pt][Cl]` [Cisplatin, cisplatin, reference compound]: the concentration for half-maximal inhibition (IC50) amounted to 45 ± 5 µM in experiment [2], 10.4 ± 0.4 µM in experiment [4] and 4 ± 1 µM in experiment [5].
